pIC50: −log10 of the molar value. Active and inactive are the calls of the source. No cut-off for these calls is given here.
Columns and labels:
Leishmania infantum [1] = assay: Antileishmanial activity against amastigote form of Leishmania infantum MCAN/ES/2001/UCM-10 infected in J774.2 cells after 72 hrs by haemocytometric analysis; format: functional, organism-based; conditions: Leishmania infantum, MCAN/ES/2001/UCM-10, J774.2, 72 h
In short: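 J774.2 macrophages grown in MEM with 2 mM glutamine and 20% inactivated FCS at 37 °C in 5% CO2. Infected with stationary-phase promastigotes at 10:1 for 24 h, then washed free of non-phagocytosed parasites. Compounds at 1, 10, 25, 50 and 100 for 72 h. Amastigotes counted on methanol-fixed, Giemsa-stained preparations and % reduction taken vs untreated. IC50 by linear regression of Kc values; three separate determinations.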

Leishmania infantum [2] = assay: Antileishmanial activity against axenic amastigote form of Leishmania infantum MCAN/ES/2001/UCM-10 after 72 hrs by haemocytometric analysis; format: functional, organism-based; conditions: Leishmania infantum, MCAN/ES/2001/UCM-10, 72 h
In short: (§1)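 Axenic amastigotes made by culturing promastigotes 3 days at 37 °C in M199 with 10% heat-inactivated FCS plus organic acids, amino acids, sucrose, bicarbonate, MES, haemin and gentamicin, pH 5.4. Compound effect counted in a Neubauer haemocytometer chamber. IC50 by linear regression of Kc values at 1, 10, 25, 50 and 100.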

Leishmania infantum [3] = assay: Antileishmanial activity against promastigote form of Leishmania infantum MCAN/ES/2001/UCM-10 assessed as change in succinate metabolite production at IC25 concentration after 96 hrs by H1-NMR analysis; format: functional
In short: (§2)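 Promastigote cultures, initial 5 × 10^5 cells/mL, given the IC25 of compound; controls left untreated. Incubated 96 h at 28 °C, then centrifuged at 400g for 10 min. Excreted metabolites in the medium identified by 1H NMR spectra and compared with untreated control.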

Leishmania infantum [4] = assay: Antileishmanial activity against promastigote form of Leishmania infantum MCAN/ES/2001/UCM-10 infected in J774.2 cells assessed as inhibition of infection in host cells at IC25 concentration incubated for 12 hrs followed by compound washout measured after 48 hrs by microscopic analysis; format: functional
In short: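 J774.2 cells seeded at 1 × 10^4 cells/well on coverslips and cultured 2 days. Infected with promastigotes at 10:1 with drug at IC25 added immediately, for 12 h at 37 °C in 5% CO2. Parasites and drug washed out, then grown 10 days with washing and fresh medium every 48 h. On methanol-fixed, Giemsa-stained slides, % infected cells and amastigotes per infected cell scored from more than 200 host cells. Three determinations.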

[5] = Selectivity index, ratio of IC50 for mouse J774.2 cells to IC50 for axenic amastigote form of Leishmania braziliensis MHOM/BR/1975/M2904; format: toxicity; conditions: J774.2 cells, read-out: Ratio IC50
In short: (§3)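 Axenic amastigotes obtained by 3-day promastigote transformation in supplemented M199 + 10% heat-inactivated FCS, pH 5.4, 37 °C. […] Host toxicity: J774.2, 72 h, PI/FDA flow cytometry. SI = macrophage IC50/axenic amastigote IC50; ratio is compound SI over Glucantime SI.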

[6] = Ratio of compound selectivity index to glucantime selectivity index for amastigote form of Leishmania braziliensis MHOM/BR/1975/M2904 infected in J774.2 cells over mouse J774.2 cells
In short: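 J774.2 macrophages in MEM + 2 mM glutamine + 20% inactivated FCS were infected with stationary-phase promastigotes (10:1) for 24 h at 37 °C, 5% CO2. After washing, compounds were added at […] for 72 h. Amastigote reduction was scored in methanol-fixed, Giemsa-stained preparations; IC50 by regression; triplicates. SI = J774.2 IC50 (72 h flow cytometry)/amastigote IC50; ratio is versus Glucantime SI.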

Leishmania braziliensis [7] = assay: Antileishmanial activity against promastigote form of Leishmania braziliensis MHOM/BR/1975/M2904 assessed as empty cytoplasmic at IC25 concentration after 96 hrs by MET microscopic analysis; format: functional; conditions: MHOM/BR/75/M2904
In short: (§4)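 Promastigotes at 5 × 10^5 cells/mL in MTL medium with compound at IC25 for 96 h. Ultrastructure examined by transmission electron microscopy against untreated control parasites.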

Leishmania braziliensis [8] = assay: Antileishmanial activity against promastigote form of […] Leishmania braziliensis MHOM/BR/1975/M2904 infected in J774.2 cells assessed as inhibition of infection in host cells at IC25 concentration incubated for 12 hrs […] by microscopic analysis; format: functional, MHOM/BR/75/M2904
Leishmania infantum [9] = assay: Antileishmanial activity against promastigote form of Leishmania infantum MCAN/ES/2001/UCM-10 assessed as increase in glycosomes at IC25 concentration after 96 hrs by […] electron microscopic analysis relative to control; format: functional, organism-based; in short: as §4
[10] = target: Superoxide dismutase [Mn] (Escherichia coli) (UniProt P00448); assay: Inhibition of Escherichia coli Mn-SOD by NBT reduction assay
Sequence of Superoxide dismutase [Mn] (Escherichia coli) (P00448 whole entry, looked up): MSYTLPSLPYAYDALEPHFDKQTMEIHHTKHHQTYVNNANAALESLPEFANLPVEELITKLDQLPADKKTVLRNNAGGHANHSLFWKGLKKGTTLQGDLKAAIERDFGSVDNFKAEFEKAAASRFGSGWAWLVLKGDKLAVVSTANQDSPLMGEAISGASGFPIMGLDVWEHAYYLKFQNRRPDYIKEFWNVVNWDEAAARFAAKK

Leishmania braziliensis [11] = assay: Antileishmanial activity against axenic amastigote form of Leishmania braziliensis MHOM/BR/1975/M2904 after 72 hrs by haemocytometric analysis; format: functional, MHOM/BR/75/M2904; conditions: Leishmania braziliensis, MHOM/BR/75/M2904, 72 h; in short: as §1
[12] = Ratio of compound selectivity index to glucantime selectivity index for axenic amastigote form of Leishmania braziliensis MHOM/BR/1975/M2904 over mouse J774.2 cells; in short: as §3
Leishmania braziliensis [13] = assay: Antileishmanial activity against promastigote form of Leishmania braziliensis MHOM/BR/1975/M2904 after 72 hrs by haemocytometric analysis; format: functional; conditions: MHOM/BR/75/M2904, 72 h
In short: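 Promastigotes grown at 28 °C in MTL medium with 10% inactivated FCS. Compounds in DMSO (0.1%), diluted in culture medium to 100, 50, 25, 10 and 1. Cells counted at 72 h in a Neubauer haemocytometric chamber. IC50 (50% inhibition) by linear regression of Kc values.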

Leishmania braziliensis [14] = assay: Antileishmanial activity against promastigote form of Leishmania braziliensis MHOM/BR/1975/M2904 assessed as change in succinate metabolite production at IC25 concentration after 96 hrs by H1-NMR analysis; format: functional, MHOM/BR/75/M2904; in short: as §2
Leishmania braziliensis [15] = assay: Antileishmanial activity against promastigote form of Leishmania braziliensis MHOM/BR/1975/M2904 assessed as ethanol metabolite production at IC25 concentration after 96 hrs by H1-NMR analysis; format: functional, MHOM/BR/75/M2904; in short: as §2
Leishmania braziliensis [16] = assay: Antileishmanial activity against promastigote form of Leishmania braziliensis MHOM/BR/1975/M2904 assessed as change in acetate metabolite production at IC25 concentration after 96 hrs by H1-NMR analysis; format: functional, MHOM/BR/75/M2904; in short: as §2
Leishmania braziliensis [17] = assay: Antileishmanial activity against promastigote form of Leishmania braziliensis MHOM/BR/1975/M2904 assessed as electro-dense vesicles at IC25 concentration after 96 hrs by MET microscopic analysis; format: functional; conditions: MHOM/BR/75/M2904; in short: as §4
[18] = Inhibition of promastigote form Leishmania braziliensis MHOM/BR/1975/M2904 Fe-SOD by NBT reduction assay; set-up: species or system Leishmania braziliensis MHOM/BR/75/M2904
In short: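 Promastigotes sonicated in sucrose/Tris-HCl/EDTA buffer, pH 7.8, and centrifuged. Protein precipitating at 35–85% ammonium sulphate desalted into 20 mM potassium phosphate with 1 mM EDTA, pH 7.8. Protein measured by Bradford. Fe-SOD activity read spectrophotometrically as inhibition of NBT reduction by superoxide, with compounds at 0.1–50. IC50 by linear regression of Kc values; three determinations; Newman-Keuls test vs control homogenate.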

| SMILES | pIC50 (Leishmania infantum [1]) | pIC50 (Leishmania infantum [2]) | Activity (Leishmania infantum [3]) | inhibition (INH) (Leishmania infantum [4]) | selectivity ratio [5] | Ratio [6] | Activity (Leishmania braziliensis [7]) | inhibition (INH) (Leishmania braziliensis [8]) | Activity (Leishmania infantum [9]) | pIC50 [10] | pIC50 (Leishmania braziliensis [11]) | Ratio [12] | pIC50 (Leishmania braziliensis [13]) | Activity (Leishmania braziliensis [14]) | Activity (Leishmania braziliensis [15]) | Activity (Leishmania braziliensis [16]) | Activity (Leishmania braziliensis [17]) | pIC50 [18] |
| --- | --- | --- | --- | --- | --- | --- | --- | --- | --- | --- | --- | --- | --- | --- | --- | --- | --- | --- |
| Cl.c1cncc(CNCCN2CCNCc3cccc(n3)CNCC2)c1 | 5.20 | 4.80 | -36% | 84% | 19.6 | 57 | Active | 86% | Active | 3.19 | 4.62 | 39 | 4.64 | -47% | -59% | -13% | Active | 5.05 |
| Br.NCCN1CCNCc2cccc(n2)CNCC1 | 4.59 | 4.53 | – | – | 14.5 | 29 | Active | 64% | – | 3.42 | 4.80 | 29 | 4.93 | 22% | 6% | 18% | Active | 4.82 |
| Cl.c1ccc(CNCCN2CCNCc3cccc(n3)CNCC2)nc1 | 4.71 | 4.60 | -59% | 77% | 15.9 | 30 | Active | 83% | Active | 3.75 | 4.80 | 32 | 4.95 | -78% | -71% | -46% | Active | 5.89 |
| Cl.c1cc2nc(c1)CNCCN(CCNCc1cccc3ccccc13)CCNC2 | 4.76 | 4.55 | -3% | 74% | 14.7 | 27 | Active | 71% | Active | 3.39 | 4.60 | 29 | 4.91 | 2% | -6% | 8% | Active | 4.78 |
